Measurements taken from ChEMBL document CHEMBL4715736, “Identification of anticancer agents based on the thieno[2,3-b]pyridine and 1H-pyrazole molecular scaffolds” (2016).

Tests used:
Assay type in all cases: functional
OVCAR-5 = assay: Growth inhibition of human OVCAR-5 cells assessed as cell growth at 10 uM incubated for 48 hrs by sulforhodamine B assay relative to control; details: read-out: Activity
Method in brief: (§1)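 Run by the NCI Developmental Therapeutics Program as part of its 60-line human tumour panel. Each compound tested at a single 10 µM dose. Growth expressed as % relative to untreated control cells (100%).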

A549 = assay: Growth inhibition of human A549/ATCC cells assessed as cell growth at 100 uM incubated for 48 hrs by sulforhodamine B assay relative to control; details: read-out: Activity
Method in brief: (§2)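 NCI Developmental Therapeutics Program NCI60 panel. Compounds that were active in the 10 µM one-dose screen went on to dose–response testing. Growth at each concentration is expressed relative to untreated control (100%). GI50 (concentration giving 50% of maximal inhibition of proliferation) and TGI (concentration giving total growth inhibition) were derived from the curves.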

DU-145 = assay: Growth inhibition of human DU-145 cells assessed as cell growth at 0.1 uM incubated for 48 hrs by sulforhodamine B assay relative to control; details: read-out: Activity; method in brief: as §2
RPMI-8226 = assay: Growth inhibition of human RPMI-8226 cells assessed as cell growth at 10 uM incubated for 48 hrs by sulforhodamine B assay relative to control; details: read-out: Activity; method in brief: as §1
NCI-H322M = assay: Growth inhibition of human NCI-H322M cells assessed as cell growth at 10 uM incubated for 48 hrs by sulforhodamine B assay relative to control; details: read-out: Activity
Method in brief: (§3)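 Submitted to the NCI Developmental Therapeutics Program for the NCI60 human tumour cell line panel. First screen at a single 10 µM concentration. Read-out is growth relative to untreated control cells set at 100%.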

NCI-H460 = assay: Growth inhibition of human NCI-H460 cells assessed as cell growth at 1 uM incubated for 48 hrs by sulforhodamine B assay relative to control; details: read-out: Activity
UACC-62 = assay: Growth inhibition of human UACC-62 cells assessed as cell growth at 10 uM incubated for 48 hrs by sulforhodamine B assay relative to control; details: read-out: Activity; method in brief: as §1
U-251 = assay: Growth inhibition of human U-251 cells assessed as cell growth at 1 uM incubated for 48 hrs by sulforhodamine B assay relative to control; details: read-out: Activity
TK-10 = assay: Growth inhibition of human TK-10 cells assessed as cell growth at 10 uM incubated for 48 hrs by sulforhodamine B assay relative to control; details: read-out: Activity; method in brief: as §1
HT-29 = assay: Growth inhibition of human HT-29 cells assessed as cell growth at 10 uM incubated for 48 hrs by sulforhodamine B assay relative to control; details: read-out: Activity; method in brief: as §3
CAKI-1 = assay: Growth inhibition of human CAKI-1 cells assessed as cell growth at 10 uM incubated for 48 hrs by sulforhodamine B assay relative to control; details: read-out: Activity; method in brief: as §2
NCI-H226 = assay: Growth inhibition of human NCI-H226 cells assessed as cell growth at 10 uM incubated for 48 hrs by sulforhodamine B assay relative to control; details: read-out: Activity; method in brief: as §3
CCRF-CEM = assay: Growth inhibition of human CCRF-CEM cells assessed as cell growth at 10 uM incubated for 48 hrs by sulforhodamine B assay relative to control; details: read-out: Activity; method in brief: as §2
MDA-MB-231 = assay: Growth inhibition of human MDA-MB-231 cells assessed as cell growth at 10 uM incubated for 48 hrs by sulforhodamine B assay relative to control; details: read-out: Activity; method in brief: as §3
K562 = assay: Growth inhibition of human K562 cells assessed as cell growth at 10 uM incubated for 48 hrs by sulforhodamine B assay relative to control; details: read-out: Activity; method in brief: as §3
SK-MEL-2 = assay: Growth inhibition of human SK-MEL-2 cells assessed as cell growth at 10 uM incubated for 48 hrs by sulforhodamine B assay relative to control; details: read-out: Activity; method in brief: as §1
Hs-578T = assay: Growth inhibition of human Hs-578T cells assessed as cell growth at 10 uM incubated for 48 hrs by sulforhodamine B assay relative to control; details: read-out: Activity; method in brief: as §3
SW-620 = assay: Growth inhibition of human SW-620 cells assessed as cell growth at 10 uM incubated for 48 hrs by sulforhodamine B assay relative to control; details: read-out: Activity; method in brief: as §1
SK-MEL-28 = assay: Growth inhibition of human SK-MEL-28 cells assessed as cell growth at 10 uM incubated for 48 hrs by sulforhodamine B assay relative to control; details: read-out: Activity; method in brief: as §1
IGROV-1 = assay: Growth inhibition of human IGROV-1 cells assessed as cell growth at 10 uM incubated for 48 hrs by sulforhodamine B assay relative to control; details: read-out: Activity; method in brief: as §3
SF-268 [1] = assay: Growth inhibition of human SF-268 cells assessed as cell growth at 10 uM incubated for 48 hrs by sulforhodamine B assay relative to control; details: read-out: Activity; method in brief: as §1
HOP-62 = assay: Growth inhibition of human HOP-62 cells assessed as cell growth at 10 uM incubated for 48 hrs by sulforhodamine B assay relative to control; details: read-out: Activity; method in brief: as §3
SF-268 [2] = assay: Growth inhibition of human SF-268 cells incubated for 48 hrs by sulforhodamine B assay
Method in brief: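 NCI DTP 60-line human tumour panel. Dose-response curves were run only for ligands active in the initial 10 µM screen. GI50 (concentration giving 50% of maximal inhibition of proliferation) and TGI (concentration giving total growth inhibition) were derived from these curves.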

LOX IMVI = assay: Growth inhibition of human LOX IMVI cells assessed as cell growth at 10 uM incubated for 48 hrs by sulforhodamine B assay relative to control; details: read-out: Activity; method in brief: as §3
SK-OV-3 = assay: Growth inhibition of human SK-OV-3 cells assessed as cell growth at 10 uM incubated for 48 hrs by sulforhodamine B assay relative to control; details: read-out: Activity; method in brief: as §1
NCI-H522 = assay: Growth inhibition of human NCI-H522 cells assessed as cell growth at 10 uM incubated for 48 hrs by sulforhodamine B assay relative to control; details: read-out: Activity; method in brief: as §3
BT-549 = assay: Growth inhibition of human BT-549 cells assessed as cell growth at 10 uM incubated for 48 hrs by sulforhodamine B assay relative to control; details: read-out: Activity
Method in brief: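 NCI Developmental Therapeutics Program NCI60 human tumour cell line panel, one-dose primary screen with every compound at 10 µM. Growth is expressed as % of untreated control cells (100%).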

NCI-H23 = assay: Growth inhibition of human NCI-H23 cells assessed as cell growth at 10 uM incubated for 48 hrs by sulforhodamine B assay relative to control; details: read-out: Activity; method in brief: as §3
MCF7 = assay: Growth inhibition of human MCF7 cells assessed as cell growth at 100 uM incubated for 48 hrs by sulforhodamine B assay relative to control; details: read-out: Activity
UACC-257 = assay: Growth inhibition of human UACC-257 cells assessed as cell growth at 10 uM incubated for 48 hrs by sulforhodamine B assay relative to control; details: read-out: Activity; method in brief: as §1
SR = assay: Growth inhibition of human SR cells assessed as cell growth at 10 uM incubated for 48 hrs by sulforhodamine B assay relative to control; details: read-out: Activity; method in brief: as §1
SNB-75 = assay: Growth inhibition of human SNB-75 cells assessed as cell growth at 10 uM incubated for 48 hrs by sulforhodamine B assay relative to control; details: read-out: Activity; method in brief: as §1

Compound | growth at 10 µM (OVCAR-5) [%] | growth at 10 µM (RPMI-8226) [%] | growth at 10 µM (NCI-H322M) [%] | growth at 10 µM (UACC-62) [%] | growth at 10 µM (TK-10) [%] | growth at 10 µM (HT-29) [%] | growth at 10 µM (CAKI-1) [%] | growth at 10 µM (NCI-H226) [%] | growth at 10 µM (CCRF-CEM) [%] | growth at 10 µM (MDA-MB-231) [%] | growth at 10 µM (K562) [%] | growth at 10 µM (SK-MEL-2) [%] | growth at 10 µM (Hs-578T) [%] | growth at 10 µM (SW-620) [%] | growth at 10 µM (SK-MEL-28) [%] | growth at 10 µM (IGROV-1) [%] | growth at 10 µM (SF-268 [1]) [%] | growth at 10 µM (HOP-62) [%] | growth at 10 µM (LOX IMVI) [%] | growth at 10 µM (UACC-257) [%] | other results
Cc1cc(C)c(NC(=O)c2sc3nc4c(cc3c2N)CN(Cc2ccccc2)CC4)c(C)c1 | 54 | 13 | 47 | 37 | 31 | 3 | 18 | 36 | 12 | 38 | 13 | 34 | 15 | 13 | 46 | 42 | 42 | 46 | 29 | 44 | growth at 100 µM (A549): 13%; growth at 0.1 µM (DU-145): 101%; growth at 1 µM (NCI-H460): 96%; growth at 1 µM (U-251): 92%; GI50 (SF-268 [2]): 6.93 µM; LC50 (concentration killing 50% of cells) (SF-268 [2]): > 100 µM; TGI (SF-268 [2]): 64.8 µM; growth at 10 µM (SK-OV-3): 36%; growth at 10 µM (NCI-H522): -13%; growth at 10 µM (BT-549): 30%; growth at 10 µM (NCI-H23): 27%; growth at 100 µM (MCF7): -8%
Cc1ccc(S(=O)(=O)n2ccc(-c3ccc(OCCCF)cc3)n2)cc1 | 110 | 72.8 | 93.7 | 63.9 | 62.8 | 86.4 | 63.8 | 77.6 | 75.6 | 93.9 | 55.4 | 87.2 | 109 | 103 | 85 | 92.5 | 103 | 108 | 92.5 | 80 | growth at 10 µM (SR): 67.4%; growth at 10 µM (SK-OV-3): 107%; growth at 10 µM (SNB-75): 78.3%; growth at 10 µM (NCI-H522): 69.5%; growth at 10 µM (BT-549): 99.9%; growth at 10 µM (NCI-H23): 78.7%
Cc1ccc(NC(=O)c2sc3nc4c(cc3c2N)C(=O)CCC4)cc1C | 21 | -2 | 35 | – | 56 | 1 | 35.7 | 56 | -6 | 22 | 5 | 31 | 18 | 15 | 37.3 | 23.9 | 42.7 | 23.6 | 39.2 | 54.2 | growth at 100 µM (A549): 13%; growth at 0.1 µM (DU-145): 101%; growth at 1 µM (NCI-H460): 11%; growth at 10 µM (SR): 11%; growth at 1 µM (U-251): 42%; GI50 (SF-268 [2]): 3.07 µM; LC50 (concentration killing 50% of cells) (SF-268 [2]): > 100 µM; TGI (SF-268 [2]): > 100 µM; growth at 10 µM (SK-OV-3): 4.9%; growth at 10 µM (SNB-75): -10.3%; growth at 10 µM (NCI-H522): -9.22%; growth at 10 µM (BT-549): 63%; growth at 100 µM (MCF7): 8%
Cc1cccc(NC(=O)c2sc3nc4c(cc3c2N)C(=O)CCC4)c1 | 32 | 22 | 37.2 | 14 | 57 | -1 | 26 | 43 | 24 | 20 | 16 | 13 | -7 | 21 | 34 | -4.52 | 33 | 8 | 24 | 37 | growth at 100 µM (A549): 19%; growth at 0.1 µM (DU-145): 89%; growth at 1 µM (NCI-H460): 8%; growth at 1 µM (U-251): 17%; GI50 (SF-268 [2]): 1.54 µM; LC50 (concentration killing 50% of cells) (SF-268 [2]): > 100 µM; TGI (SF-268 [2]): > 100 µM; growth at 10 µM (SK-OV-3): 3%; growth at 10 µM (SNB-75): 4.87%; growth at 10 µM (NCI-H522): -22%; growth at 10 µM (BT-549): 32%; growth at 10 µM (NCI-H23): 28%; growth at 100 µM (MCF7): -56%
O=S(=O)(c1ccc(Br)cc1)n1ccc(-c2ccc(OCCCF)cc2)n1 | 103 | 77.1 | 104 | 59.9 | 70.8 | 89.4 | 79.3 | 80.6 | 92.3 | 101 | 55.6 | 96.4 | 115 | 107 | 93.4 | 89 | 98.5 | 118 | 100 | 77.9 | growth at 10 µM (SR): 75.2%; growth at 10 µM (SK-OV-3): 106%; growth at 10 µM (SNB-75): 84.5%; growth at 10 µM (NCI-H522): 79.4%; growth at 10 µM (BT-549): 110%; growth at 10 µM (NCI-H23): 80.3%
CCc1cccc(C)c1NC(=O)c1sc2nc3c(cc2c1N)C(=O)CCC3 | 28 | -20 | 32 | 29 | – | – | 38 | 49 | 1 | 14 | 2 | – | 24.8 | 23 | 39 | 30 | 38 | 23.3 | 36 | 49 | growth at 100 µM (A549): 6%; growth at 0.1 µM (DU-145): 102%; growth at 1 µM (NCI-H460): 9%; growth at 10 µM (SR): 2.24%; growth at 1 µM (U-251): 37%; GI50 (SF-268 [2]): 3.04 µM; LC50 (concentration killing 50% of cells) (SF-268 [2]): > 100 µM; TGI (SF-268 [2]): > 100 µM; growth at 10 µM (SNB-75): -2.83%; growth at 10 µM (NCI-H23): 32%; growth at 100 µM (MCF7): -1%
